Screening data: PubChem, several laboratories
Compounds with a hit are over-represented: about 11% of the library has one in this group of screens.
G6PDH CS = L. mesenteroides G6PDH inhibition counter-screen | Purified L. mesenteroides G6PDH, diaphorase/resazurin coupled fluorescence, 45 min | inhibition, % at 5 µM | 0.12% of 200,000 active
WT yeast gro inh = growth inhibition of WT yeast, mitochondrial fusion screen; mitochondrial fusion phenotypic screen, WT strain; inhibition, % at 10 µM; 2.1% of 190,000 active; AID 1362; in the data active = inhibition above about 58%; tested in S. cerevisiae
Diaphorase act = activates diaphorase or chemically reduces, flagging diaphorase assay artifacts; Diaphorase/resazurin coupled assay, resorufin fluorescence, 16 min; stronger effect = higher value; 1 = vehicle wells, 0 = NADH-free wells; activation factor at 20 µM; 0.005% of 190,000 active; AID 1229;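 active = diaphorase activity raised at least twofold by the compound at 20 µM; inactive = activation factor below 2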
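Test system: Clostridium kluyveri diaphorase, purified enzyme. Buffer or medium: 50 mM HEPES pH 7.4 buffer plus MgCl2 and Tween 20. Also added: 0.114 mM NADH and 0.1 mM resazurin, final amounts. Dosing: compound 20 µM once, DMSO 1%. Schedule: 16 min enzyme reaction, ambient temperature. Detection: fluorescence of resorufin, 544 nm excitation, 590 nm emission.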
Diaphorase inh = counter-screen for diaphorase-based assays: diaphorase inhibitors and chemical oxidizers; AID 1217; inhibition, % at 20 µM; diaphorase resazurin-to-resorufin fluorescence, NADH, 16 min; bacterial (C. kluyveri) enzyme, not human; 0.69% of 190,000 active;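 active = primary screen inhibition at 20 µM above a set limit, cut at about 50% in these data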
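System: Diaphorase enzyme from Clostridium kluyveri | Amount: Enzyme working solution with 0.14 U/mL diaphorase | Benchmarks: No-NADH positive control and DMSO neutral control | Signal: Fluorescence of resorufin formed from resazurin, Ex 544/Em 590 nm | Schedule: 16-min room-temperature incubation before reading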
L major viab = reduces viability of Leishmania major promastigotes | 9% of 200,000 active | resazurin fluorescence viability | inhibition, % at 10 µM;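 also: promastigotes grown with compound for 44 hours at 28 °C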
A number is an active result; . = inactive; / = no result shown. Rule as the data show it, unless noted: active = inhibition above about 50%; inactive = the rest.

SMILES	G6PDH CS	WT yeast gro inh	Diaphorase act	Diaphorase inh	L major viab
Cc1ccc(C(C)(C)C)c(OCCCn2ccnc2)c1	.	66	.	.	.
Cc1nc2c(C#N)c(C)[nH]n2c(=O)c1Cc1ccccc1	.	.	.	.	87
CN(C)CC(C)(C)CNS(=O)(=O)CC12CCC(CC1=O)C2(C)C (centres undefined)	.	/	.	.	.
CCOc1ccc(S(=O)(=O)NCc2ccc(F)cc2)c2cccnc12	.	.	.	.	89
C=CCn1c(=N)n(CC(=O)c2cccc([N+](=O)[O-])c2)c2ccccc21	.	.	.	.	.
CCOc1ccc(NC2c3ccccc3C(=O)N2Cc2ccco2)cc1 (centres undefined)	.	.	.	.	.
S=C1NCCc2ccccc2C1c1ccccc1Cl (centres undefined)	.	62	.	.	.
COc1cc(OC)cc(C(=O)NC2CCN(CC(=O)Nc3cccc4ccccc34)CC2)c1	.	.	.	.	.
O=C(NCCc1nc2ccccc2[nH]1)/C(=C/c1ccc2c(c1)OCO2)NC(=O)c1ccccc1Cl	.	.	.	.	.
Cc1ccc(C)c(NS(=O)(=O)c2cc(C(=O)Nc3cccc(N(C)S(C)(=O)=O)c3)ccc2C)c1	.	.	.	.	90.4
CCOC(=O)CCNCc1ccc(F)cc1	.	.	.	.	.
COc1ccc(OCC(=O)NNC(=O)C(=O)N2CCCC2)cc1	.	.	.	.	.
Cc1ccc2nc(NC(=O)c3ccccn3)sc2c1	.	.	.	.	98.1
O=c1nc(/C=C/c2cccn2-c2ccc([N+](=O)[O-])cc2)cc(C(F)(F)F)[nH]1	.	.	.	.	.
O=C(NC(=S)Nc1cccc(Cl)c1N1CCCC1)c1ccc(-c2cccc([N+](=O)[O-])c2)o1	.	.	.	.	.
C=C(C)CNC(=S)N1CCN(C(c2ccccc2)c2ccccc2)CC1	.	.	.	.	.
CC(C)C(NC(=O)COc1ccc2ccccc2c1)C(=O)N/N=C/C=C/c1ccccc1 (centres undefined)	.	.	.	.	.
CC(C)c1nc2ccc(NC(=O)C3CCCCC3)cc2[nH]1	.	.	.	.	.
O=C(N/N=C/C1CC=CCC1)c1cc(-c2cccnc2)nc2ccccc12 (centres undefined)	.	.	.	.	.
COc1cccc(-c2nc(-c3ccc(NC(=O)c4ccncc4)cc3)no2)c1	.	.	.	.	.
COc1ccc(C=O)cc1OS(=O)(=O)c1ccc(NC(C)=O)cc1	.	.	.	.	.
CCC(C)NCCCCOc1ccc(Cl)cc1C (centres undefined)	.	.	.	.	97
O=c1c2ccccc2ncn1CCCOc1ccccc1[N+](=O)[O-]	.	.	.	.	.
O=C(NCCc1ccc(Cl)cc1)c1ncn[nH]1	.	90.9	.	.	.
COc1ccc(CC(=S)N2CCOCC2)cc1OC	.	.	.	.	.
SMILES	G6PDH CS	WT yeast gro inh	Diaphorase act	Diaphorase inh	L major viab
COc1cc(C#CC#CCN2CCCCC2)ccc1O	.	.	.	.	86
CCOC(=O)NS(=O)(=O)c1ccc(CCNC(=O)c2cc(C)on2)cc1	.	.	.	.	.
Cc1cccc(-c2noc(CN(C(=O)/C=C/c3ccccc3Cl)C(C)C)n2)c1	.	.	.	.	.
CC1Cc2ccccc2N1C(=O)CN1CCC(n2nnc3cc(C(F)(F)F)ccc32)CC1 (centres undefined)	.	.	.	.	95.2
O=C1Nc2ccccc2N2CCCC12 (centres undefined)	.	.	.	60	.
CC(C)CNS(=O)(=O)c1ccc(S(=O)(=O)N2CCCN(Cc3ccccc3)C2)cc1	.	83	.	.	.
O=C(/C=C/c1ccccc1)N1CCC(N2CCC(C(=O)N3CCOCC3)CC2)CC1	.	.	.	.	51
Cc1cc(/C=N/n2c(COc3ccccc3C)nc3ccccc3c2=O)c(O)c([N+](=O)[O-])c1	.	.	.	.	.
Cc1onc(-c2ccccc2)c1C(=O)NC(C)C1CCCO1 (centres undefined)	.	.	.	.	.
O=c1c(Oc2ccccc2Br)c(C(F)(F)F)oc2c(CN3CCCC3)c(O)ccc12	.	.	.	.	86
CN(C)c1ccc(-n2cccc2/C=C/[N+](=O)[O-])cc1	.	.	.	.	97.2
COc1ccc(N(C)C(=O)c2onc3c2CCCC3)cc1	.	.	.	.	.
C(#CCN1CCCC1)CC(c1ccccc1)c1ccccc1	.	.	.	.	100
COc1ccc(NC(=O)CCN2C(=O)C3CC=C(Cl)CC3C2=O)cc1 (centres undefined)	.	.	.	.	.
CCOC(=O)N/N=C/C=C/c1ccccc1	.	.	.	.	.
COCCn1c(SCCN2CCCCC2)nc2ccccc2c1=O	.	.	.	.	100
Oc1ccccc1/C=N/Nc1cc(N2CCCC2)nc(N2CCCC2)n1	.	74	.	.	96
OC(COc1ccc(CNCCc2ccccc2F)cc1)CN1CCCCC1 (centres undefined)	.	.	.	.	78
CS(=O)(=O)N1CCc2cc(C(=O)N3CCCCC3)ccc21	.	.	.	.	.
Cc1ccccc1CN(c1ccc(C(=O)Nc2ccccc2C(=O)N2CCCC2)cc1)S(C)(=O)=O	.	.	.	.	.
CNc1ccc(Br)cc(C(=O)/C=C/c2cccc(OC)c2OC)c1=O	.	.	.	59	.
COc1cc(S(=O)(=O)NCCOC23CC4CC(CC(C4)C2)C3)c(OC)cc1Cl	.	.	.	.	.
O=[N+]([O-])/C=C/c1c(OCc2ccccc2)ccc2ccccc12	.	77	.	.	100
Cc1ccc(NC(=O)c2ccc(NCCN)c([N+](=O)[O-])c2)cc1	.	.	.	.	88.6
CCOC(=O)C1=C(C)N=C2SCCC(=O)N2C1c1sccc1C (centres undefined)	.	64.7	.	.	.
SMILES	G6PDH CS	WT yeast gro inh	Diaphorase act	Diaphorase inh	L major viab
CS(=O)(=O)c1nc(-c2ccccc2)c(-c2ccccc2)[nH]1	.	.	.	.	.
CCC(Sc1nnnn1-c1ccccc1)C(=O)Nc1nc2ccccc2s1 (centres undefined)	.	58	.	.	.
N=c1n(CC(=O)O)c2ccccc2n1Cc1ccccc1Cl	.	.	.	.	.
Cc1cc(C(=O)CSc2n[nH]c(N)n2)c(C)n1-c1ccc2c(c1)OCO2	.	.	.	.	60
CCOc1ccc(S(=O)(=O)NCc2ccc(OC)cc2)c2cccnc12	.	.	.	.	90
COC(=O)C1=C(O)C(C(=O)OC)C(c2ccc(C)cc2)C(C#N)(C#N)C1c1ccc(C)cc1 (centres undefined)	.	66.7	.	.	61.2
O=C(/C=C/c1ccc(Cl)cc1Cl)NCCSc1ccccc1	.	63.9	.	.	.
CCc1ccc(NC(=O)CN(c2ccc3c(c2)OCO3)S(=O)(=O)c2c(C)noc2C)cc1	.	.	.	.	.
Cc1ccc(N(C)S(=O)(=O)c2cccc(C(=O)Oc3ccc4c(C)cc(=O)oc4c3)c2)cc1	.	.	.	.	.
